A selection: hits, their analogues and other compounds. The true share with any hit is near 0.79%.
hIAP inh = human IAP inhibition | AID 2544 | hit rate 0.12% among 330,000 | inhibition, % at 10 µM | purified IAP, CDP-Star luminescence, 30 min;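 active = inhibition reaching a set limit with compound at 10 µM in the primary screen, cut at about 35% in these data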
Target sequence (P09923 whole entry, looked up): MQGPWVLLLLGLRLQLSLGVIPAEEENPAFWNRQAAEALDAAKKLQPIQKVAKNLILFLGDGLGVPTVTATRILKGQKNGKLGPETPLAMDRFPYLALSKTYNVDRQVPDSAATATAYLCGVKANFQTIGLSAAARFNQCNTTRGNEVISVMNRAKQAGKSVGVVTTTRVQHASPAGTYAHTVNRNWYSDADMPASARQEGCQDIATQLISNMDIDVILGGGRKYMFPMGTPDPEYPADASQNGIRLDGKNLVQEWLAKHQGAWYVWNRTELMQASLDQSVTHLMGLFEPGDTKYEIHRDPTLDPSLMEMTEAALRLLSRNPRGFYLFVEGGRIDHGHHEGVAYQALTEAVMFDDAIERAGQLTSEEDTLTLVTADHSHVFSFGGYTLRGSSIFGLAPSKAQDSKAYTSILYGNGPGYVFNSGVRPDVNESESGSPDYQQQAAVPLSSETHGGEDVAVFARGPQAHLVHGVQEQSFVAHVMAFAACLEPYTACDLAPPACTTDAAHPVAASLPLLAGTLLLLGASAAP
bIAP act = increases bovine intestinal alkaline phosphatase activity; purified bovine IAP, CDP-star luminescence, 30 min; active compounds read high; fold of DMSO-control signal, blank-subtracted; activation factor at 20 µM; hit rate 0.17% among 200,000;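 active = activation factor of 2 or more at 20 µM, a signal rise over negative controls twice the positive control's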
mIAP act = mouse IAP activation | hit rate 0.24% among 330,000 | muIAP, CDP-Star luminescence, 30 min; active compounds read high; 1 = vehicle-only enzyme signal, 0 = enzyme-free wells | activation factor at 10 µM;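 active = activation factor of at least 2 at 20 µM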
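Assay system: mouse IAP enzyme; Reagent: CDP-Star chemiluminescent phosphatase substrate; Compound: DMSO-dissolved test compounds; Incubation: 30 min, room temperature; Technique: luminescence from enzymatic CDP-Star hydrolysis; Controls: DMSO-only wells and no-enzyme negative control.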
bIAP inh = blocks bovine intestinal alkaline phosphatase activity. purified bovine IAP, CDP-star luminescence, 30 min. inhibition, % at 20 µM. 190,000 tested, under 10 active;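 active = over 50% inhibition of intestinal alkaline phosphatase at 20 µM in the single-dose screen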
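System: Purified bovine intestinal alkaline phosphatase (IAP) enzyme | Input: IAP diluted 1/65,000,000 in the well | Also added: CDP-star chemiluminescent phosphatase substrate, 30 µM final | Dosing: 20 µM single dose | Times: Enzyme reaction for 30 min at room temperature | Detection: Luminescence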
mIAP inh = mouse IAP inhibition; inhibition, % at 10 µM; hit rate 0.2% among 330,000; purified mouse IAP, CDP-Star luminescence, 30 min;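 active = inhibition of at least 40% at 10 µM in the primary screen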
hIAP act = increases human intestinal alkaline phosphatase activity. hit rate 0.16% among 330,000. purified human IAP, CDP-Star luminescence, 30 min; active compounds read high; 1 = vehicle-only enzyme, 0 = enzyme-free background. AID 2524. activation factor at 10 µM. P09923;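 active = activation factor of the enzyme at least 2-fold when tested at 20 µM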
mIAP inh confirm = mouse IAP inhibition confirmation; shares compounds with mIAP inh; purified mouse IAP, CDP-Star luminescence, 30 min; inhibition, % at 10 µM; hit rate 4.7% among 11,000;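 active = inhibition of at least 40% at 10 µM in either of the two replicates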
Each line names hits and unclear results; the compound was inactive in the other large screens (follow-up assays come after a bar, where shown).

O=C(COC(=O)C1CCC1)Nc1ncc(Cl)cc1Cl	none (no result: bIAP act, bIAP inh)
CC(=O)c1ccc2c(c1)C1C=CCC1C(C(=O)O)N2 (stereo unspecified)	mIAP inh 47 | mIAP inh confirm 59
COc1ccc(/C=C/c2nc(-c3ccccc3O)n[nH]2)cc1OC	none
CC(C)(Oc1ccc(-c2ccco2)cc1)C(=O)O	none
c1coc(CNc2nc(-c3cccs3)cs2)c1	mIAP inh 45 | mIAP inh confirm 49
CC(C)CC(C(=O)Nc1oc(-c2ccco2)c(-c2ccco2)c1C#N)N1C(=O)c2ccccc2C1=O (stereo unspecified)	mIAP inh 45 | mIAP inh confirm 48
C=CCC[C@H](Cc1ccc(F)cc1)C(=O)OC[C@H](Cc1c[nH]c2ccccc12)NC(=O)[C@@H](CC=C)CC(=O)N[C@H](CO)Cc1ccccc1	none (no result: bIAP act, bIAP inh)
O=C(Nc1ccc(F)cc1)Nc1cc(OCC(F)(F)F)cc(OCC(F)(F)F)c1	mIAP act 4.6 | mIAP inh confirm inactive
S=c1[nH]nc(-c2ccc(Cl)cc2)n1/N=C/C=C/c1ccco1	mIAP inh 56 (no result: bIAP act, bIAP inh) | mIAP inh confirm 58
Cc1sc(-n2c(C)cc(/C=C3\SC(=S)NC3=O)c2C)c(C#N)c1C	mIAP inh 50 | mIAP inh confirm 64
COc1ccccc1C(=O)NCCC(=O)N1CCN(S(=O)(=O)c2ccc(Cl)cc2)CC1	none (no result: bIAP act, bIAP inh)
CC(NC(=O)Nc1ccc(Cl)c(Cl)c1)C(c1ccccc1)N1CCOCC1 (stereo unspecified)	mIAP act 4.3 | mIAP inh confirm inactive
CC(NC(=O)Nc1ccc(Cl)cc1)c1ccccc1 (stereo unspecified)	mIAP act 3.3 (no result: bIAP act, bIAP inh) | mIAP inh confirm inactive
C#CCOCCOCCOCCNc1nc(N2CCN(C(=O)CCCCCCCCCCNC(=O)[C@H]([C@@H](C)CC)n3cc(CCCCN=C(N)N)nn3)CC2)nc(N2CCN(C(=O)CCCCCCCCCCNC(=O)[C@H](CCCCN)n3cc(C[C@@H](C)CC)nn3)CC2)n1	mIAP act 4 (no result: bIAP act, bIAP inh) | mIAP inh confirm inactive
CCOC(=O)c1ccc(N2CCN(c3ccccc3F)CC2)c(NC(=O)Nc2cccc(OC)c2)c1	mIAP act 8.6 | mIAP inh confirm inactive
Cc1ccc(NC(=O)CCNS(=O)(=O)c2ccc3[nH]c(=O)oc3c2)cc1F	mIAP inh 42 (no result: bIAP act, bIAP inh) | mIAP inh confirm 51
Cc1ccc(C2C(C#N)=C(N)SC(N)=C2C#N)o1	mIAP inh 44 | mIAP inh confirm 45
O=C1NC(=Nc2ccccc2)S/C1=C\C=C\c1ccco1	mIAP inh 73 | mIAP inh confirm 72
CC(C)c1ccc(NC(=O)NC(C)c2ccc3c(c2)OCO3)cc1 (stereo unspecified)	mIAP act 4.5 (no result: bIAP act, bIAP inh) | mIAP inh confirm inactive
C=C1CCN([C@@H](Cc2ccccc2)C(=O)NCCCc2ccccc2)S(=O)(=O)c2ccccc21	none (no result: bIAP act, bIAP inh)
O=C(CCCN1C(=O)/C(=C\c2ccco2)SC1=S)Nc1ccc(O)cc1C(=O)O	mIAP inh 68 (no result: bIAP act, bIAP inh) | mIAP inh confirm 75
Nc1cc2nc3ccccc3oc-2cc1=O	mIAP inh 50 (no result: bIAP act, bIAP inh) | mIAP inh confirm 42
O=C(CCC1CCCCC1)Nc1nccs1	none
COc1cc(OC)c(NC(=O)CN(C)S(=O)(=O)c2ccc3[nH]c(=O)oc3c2)cc1Cl	mIAP inh 64 (no result: bIAP act, bIAP inh) | mIAP inh confirm 86
Cc1cc(C)c(C)c(S(=O)(=O)N2CCN(CC(=O)Nc3sccc3C#N)CC2)c1C	none
Cc1ccc(NC(=O)NCC2CCN(Cc3cc(C)ccc3Cl)CC2)c(C)c1	mIAP act 4.9 | mIAP inh confirm inactive
O=C(NCC1CCN(Cc2ccccc2Cl)CC1)Nc1ccccc1F	none (no result: bIAP act, bIAP inh)
O=C(Cn1nc(-c2ccc(F)cc2)ccc1=O)Nc1ccc2c(c1)OCCO2	none (no result: bIAP act, bIAP inh)
CC(NC(=O)C1CC1)C(c1cccs1)N1CCN(c2ccccc2)CC1 (stereo unspecified)	none
C=CCn1cc(CN2CCC(C(=O)Nc3cccc(-c4cccc(F)c4)c3)CC2)c(C)n1	mIAP act 2.5 (no result: bIAP act, bIAP inh) | mIAP inh confirm inactive
FC(F)Sc1ccc(NC(=S)NC(c2ccccc2)c2ccccc2)cc1	mIAP act 12 | mIAP inh confirm inactive
CN(c1ccccc1C(=O)O)S(=O)(=O)c1ccc2c3c(cccc13)C(=O)N2	mIAP inh 46 | mIAP inh confirm 62
O=C(Nc1ccc(F)cc1)Nc1ccc(S(=O)(=O)N2CCCC2)cc1	none (no result: bIAP act, bIAP inh)
COc1cc(OC)c(OC)cc1/C=N/NC(=O)c1cc(-c2cccn2C)n[nH]1	none
CCc1nn(C(C)C(=O)NCc2cccc(Cl)c2)c(=O)c2cc3occc3n12 (stereo unspecified)	none (no result: bIAP act, bIAP inh)
CN(C(=O)c1ccccc1)C1c2c(ccc3ccccc23)OCC1CO (stereo unspecified)	none (no result: bIAP act, bIAP inh)
Cc1cc(-c2nn(-c3ccccc3F)cc2CN2CCC(C(N)=O)CC2)c(C)s1	none
O=C1c2c(O)cc(O)cc2O[C@H](c2ccc(O)c(O)c2)[C@@H]1O	mIAP inh 64 | mIAP inh confirm 58
CCOc1cc(/C=C2\SC(=Nc3ccc(CC)cc3)NC2=O)ccc1OCC(=O)O	none (no result: bIAP act, bIAP inh)
COc1cccc(NC(=O)Nc2ccc(C)c(Cl)c2)c1	mIAP act 4.1 | mIAP inh confirm inactive

Screening results: PubChem, Sanford-Burnham Center for Chemical Genomics
